# Variants at the floor of the assay were thinned out.
# B1: tRNA (parent)
# chain: GUUCCGUUGGCGUAAUGGUAACGCGUCUCCCUCCUAAGGAGAAGACUGCGGGUUCGAGUCCCGUACGGAACG
# Variants of: B1
# Experiment: yeast fitness relative to wild type (ratio to wild type); higher = fitter; tRNA-Arg(CCU), competitive growth, 37 C, YPD
# Summary of the method: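 A pool of Saccharomyces cerevisiae strains, each with a tRNA-Arg(CCU) gene variant at the native genomic locus, was competed in YPD at 37°C for 24 hours across six parallel replicates. The variants had been chemically synthesised at a 3% per-site mutation rate over 69 sites, and gene amplicons before and after competition were read by 100-nucleotide paired-end sequencing. Darwinian fitness relative to wild type rested on changes in genotype frequencies. Genotypes required ≥ 100 starting reads, and estimates < 0.5 were set to 0.5.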
row,Variant,yeast fitness
1,GUUCCGUUAGCGUAAUGGUAAGGCGUCUCCCUCCUAAGGAGAAGACUGCGGGUUCGAGUCCCGUCCGGAACG [G9A C22G A65C],0.679
2,GUUCCGUUAGCGUAAUGGUAAGGCGUCUCCUUCCUAAGGAGAAGACUGCGGGUUCGAGUCCCGUACGGAACG [G9A C22G C31U],0.683
3,GUUCCGUUAGCGUAAUGGUAAGGCGUCUCCUUCCUAAGGAGAAGACUGCGGGUUCGAGUCACGUCAGGAACG [G9A C22G C31U C61A A65C C66A],≤ 0.5
4,GUUCCGUUAGCGUAAUGGUAAGGCGUCUCCCUCCUAAGGAGAAGACUGCGGGUUCGAGUCCCGUACAGAACG [G9A C22G G67A],0.648
5,GUUCCGUUAGCGUAAUGGUAAGGCGUCUCCCUCCCAAGGAGAAGACUGCGGGUUCGAGUCCCGUACGGAGCG [G9A C22G U35C A70G],≤ 0.5
6,GUUCCGUUAGCGUAAUGGUAAGGCGUCUCCCUCCCAAGGAGAAGACUGGGGGUUCGAGUCCCGUACGCAACG [G9A C22G U35C C49G G68C],≤ 0.5
7,GUUCCGUUAGCGUAAUGGUAAGGCGUCUCCCUCCUAAGGAGAAGACUGCGGGUCCGAGUCCCGUACGGAACG [G9A C22G U54C],0.589
8,GUUCCGUUAGCGUAAUGGUAAUGCGUCUCCCUCCUAGGGAGAAGACUGCGGGUUCGAGUCCCGUACGGAACG [G9A C22U A37G],≤ 0.5
9,GUUCCGUUAGCGUAAUGGUAAUGCGUCUCCCUCCUAAGGAGAGGACUGCGGGUUCGAGUCCCGAACGGAACG [G9A C22U A43G U64A],≤ 0.5
10,GUUCCGUUAGCGUAAUGGUAAUGCGUCUCACUCCUAAGGAGAAGACUGAGGGUUAGAGUCAUGUAUGGAACG [G9A C22U C30A C49A C55A C61A C62U C66U],≤ 0.5
11,GUUCCGUUAGCGUAAUGGUAAUGCGUCUCCCUCCUAAGGAGAAGACUGCGGGUUCGAGUGCCGUCCGGAACG [G9A C22U C60G A65C],0.648
12,GUUCCGUUAGCGUAAUGGUAAUGCGUCUCCCUCCUAAGGAGAAGACUGCGGGUUCGAGUCUCGUACGGACCG [G9A C22U C61U A70C],≤ 0.5
13,GUUCCGUUAGCGUAAUGGUAAUGCGUCUCCCUCCUAAGGAGAAGACUACGGGUUCGAGUGCCGUCCGGAACG [G9A C22U G48A C60G A65C],≤ 0.5
14,GUUCCGUUAGCGUAAUGGUAAUGCGUCCCCCUCCUAAGGAGAAAACUGCGCGUUCGACUCCCGUACGGAACG [G9A C22U U28C G44A G51C G58C],≤ 0.5
15,GUUCCGUUAGCGUAAUGGUAAUGCGUCUCCCUCCUAAGGAGAAGACUGCGGGGUCGAGUCCCGUACGGAACG [G9A C22U U53G],0.555
16,GUUCCGUUAGCGUAAUGGUAACGAGUCUCCCUCCUAAGGAGAAGACUGCGGGUUCGAGUCCCGUAAGGAACG [G9A C24A C66A],≤ 0.5
17,GUUCCGUUAGCGUAAUGGUAACGAGUCUCCCUCCUAAGGAGAAGACUGCGGGUUCGAGACCCGUACAGAACG [G9A C24A U59A G67A],≤ 0.5
18,GUUCCGUUAGCGUAAUGGUAACGGGUCUCCCUCCUAGGGAGAAGACUGCGGGUUCGAGACCCGUACAGAACG [G9A C24G A37G U59A G67A],≤ 0.5
19,GUUCCGUUAGCGUAAUGGUAACGGGUCUCCCUCCUAAGGCGAAGACUGCGGGUUCGAGUCCCGUACGAAACG [G9A C24G A40C G68A],≤ 0.5

row,Variant,yeast fitness
1,GUUCCGUUAGCGUAAUGGUAACGGGUCUCUCUCCUAAGGAGAAGACUGCGGGUUCGGGUCCCGUACGGAACG [G9A C24G C30U A57G],≤ 0.5
2,GUUCCGUUAGCGUAAUGGUAACGGGUCUCCCUCGUAAGGAGACGACUGCGGGUUCGAGUCCCGUACGGAACG [G9A C24G C34G A43C],≤ 0.5
3,GUUCCGUUAGCGUAAUGGUAACGGGUCUCCCUCGUAAGGAGAAGACUGCGGGUUCGAGUCUCGUACGGAACG [G9A C24G C34G C61U],≤ 0.5
4,GUUCCGUUAGCGUAAUGGUAACGGGUCUCCCUCCUAAGGACAAGACUGCGGGUUCGAGUCCCGUAGGGAACG [G9A C24G G41C C66G],≤ 0.5
5,GUUCCGUUAGCGUAAUGGUAACGGGUCCCCCUCCUAAGGAGAAGACUGCGGGUUCGCGUCCCGUACGGAACG [G9A C24G U28C A57C],≤ 0.5
6,GUUCCGUUAGCGUAAUGGUAACGUGUCUCCCUCCUAAGGUGAAGACUGCGGGUUCGUGUCCCGUACGGAACG [G9A C24U A40U A57U],0.514
7,GUUCCGUUAGCGUAAUGGUAACGUGUCUCGCUCAUAAGGAGAAGACUGGGGGUUCGAGUCCCGUACGGAACG [G9A C24U C30G C34A C49G],≤ 0.5
8,GUUCCGUUAGCGUAAUGGUAACGUCUCUCGCUCCUAAGGAGAAGACUGCCGGUUCAAGUCCCGUAUGGAACG [G9A C24U G25C C30G G50C G56A C66U],≤ 0.5
9,GUUCCGUUAGCGUAAUGGUAACGUGUCUCCCUCCUAAAGAGAAGACUCCGGGUUCGAGUCCCGUACGGAACG [G9A C24U G38A G48C],≤ 0.5
10,GUUCCGUUAGCGUAAUGGUAACGUGUCUCCCUCCUAACGAGAAGACUGCGGGUUCCAGUCCCGUACGGAACG [G9A C24U G38C G56C],≤ 0.5
11,GUUCCGUUAGCGUAAUGGUAACGUGUCUCCCUCCUAAGGAGAAGACUGCGGGUUCGACUCCCGUACCGAACG [G9A C24U G58C G67C],≤ 0.5
12,GUUCCGUUAGCGUAAUGGUAACGUGUCUCCCACCUAAGGAGAAGACUGCGGGUUCGAGUCCCGUACGGAACG [G9A C24U U32A],0.564
13,GUUCCGUUAGCGUAAUGGUAACGUGUCUCCCGCCUAAGGAGAAGACUGCGGGUUCGAGUCCCGUCGGGAACG [G9A C24U U32G A65C C66G],≤ 0.5
14,GUUCCGUUAGCGUAAUGGUAACGUGUCUCCCUCCUAAGGAGAAGACUGCGGGAUCGAGUCCCGUAUGGAACG [G9A C24U U53A C66U],0.529
15,GUUCCGUUAGCGUAAUGGUAACGCGUAUCCCUCCUAAGGAGAAGACUGUGGGUUCGAGUUCAGUGCGGAACG [G9A C27A C49U C60U C62A A65G],≤ 0.5
16,GUUCCGUUAGCGUAAUGGUAACGCGUGUCCCUCCUAAGGGGAAGACUGCGGGUUCGAGUCCCGUACGGAACG [G9A C27G A40G],0.53
17,GUUCCGUUAGCGUAAUGGUAACGCGUGUCCCUCCUAAGGGGAAGACUGCGGGUUCGAGUCCCGUACGAAACG [G9A C27G A40G G68A],≤ 0.5
18,GUUCCGUUAGCGUAAUGGUAACGCGUGUCCCUCCUAAGGAGAGGACUGCGGGUUCGAGUCCCGUAGGGAACG [G9A C27G A43G C66G],0.717

# Reference: the RNAGym collection of RNA variant scans (doi:10.1126/science.aae0568)
